pEC50, pIC50, pKd: −log10 of the molar value. One block for each compound: values may come before it. Active and inactive are the calls of the source. No cut-off for these calls is given here.
How the values were obtained:
[1] = tested on: HT-29; experiment: Anti-necroptotic activity in human HT-29 cells assessed as inhibition of TNFalpha/Z-VAD-fmk (TSZ)-induced necroptosis by measuring increase in cell viability by celltiter-glo luminescent cell viability assay; format: functional, cell-based
Procedure, shortened: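 HT-29 cells or MEFs were pretreated with compound or DMSO for 1 h, then stimulated with TNF (20 ng/mL), Smac mimetic (100 nM) and z-VAD. Viability was read as ATP level by CellTiter-Glo (24 h per methods; 40 h per legends). EC50 is the geometric mean of at least two runs ± SEM.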

[2] = tested on: HT-29; experiment: Cytotoxicity against human HT-29 cells assessed as cell death at 20 uM by celltiter-glo luminescent cell viability assay; format: cell-based; details: ht-29, 20 µM
Procedure, shortened: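 HT-29 cells were given a compound concentration gradient without TSZ stimulation. Viability was read as ATP level by luminescence. Cell death above 30% at 20 µM was scored as significant toxicity.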

[3] = biological target: Activin receptor type-1B (Homo sapiens, UniProt P36896); experiment: Inhibition of human ALK4 using ATP as substrate incubated for 120 mins by ADP-glo based luminescence assay
[4] = biological target: Receptor-interacting serine/threonine-protein kinase 2 (Homo sapiens) (UniProt O43353); experiment: Inhibition of RIPK2 (unknown origin) at 10 uM
[5] = tested on: MEF; experiment: Anti-necroptotic activity in mouse MEF cells assessed as inhibition of TNFalpha/Smac mimetic/Z-VAD-fmk (TSZ)-induced necroptosis by measuring increase in cell viability by celltiter-glo luminescent cell viability assay
[6] = biological target: Receptor-interacting serine/threonine-protein kinase 3 (Homo sapiens, UniProt Q9Y572); experiment: Binding affinity to human wild type RIPK3 (M1/Q307) expressed in bacterial expression system by Kinomescan method
Procedure, shortened: (§1)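 KINOMEscan competition binding assay. Kinases were expressed as tags on T7 phage grown in E. coli BL21, or produced in HEK-293 cells and DNA-tagged. Kinase, ligand-loaded streptavidin beads and compound were combined in binding buffer (20% SeaBlock, 0.17x PBS, 0.05% Tween 20, 6 mM DTT) for 1 h at room temperature with shaking. Bound kinase was read by qPCR.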

[7] = biological target: Receptor-interacting serine/threonine-protein kinase 1 (Homo sapiens, UniProt Q13546); experiment: Binding affinity to human wild type RIPK1 (M1/K305) expressed in bacterial expression system by Kinomescan method; procedure, shortened: as §1
[8] = biological target: Receptor-interacting serine/threonine-protein kinase 1 (Homo sapiens) (UniProt Q13546); experiment: Inhibition of human RIPK1 using ATP and substrate at 10 uM incubated for 120 mins by ADP-glo based luminescence assay
[9] = biological target: Epidermal growth factor receptor (Homo sapiens, UniProt P00533); experiment: Inhibition of EGFR (unknown origin) using FAM-labeled peptide as substrate preincubated for 10 mins followed by substrate addition measured after 60 mins in presence of ATP by caliper mobility shift assay
[10] = biological target: Platelet-derived growth factor receptor alpha (Homo sapiens, UniProt P16234); experiment: Inhibition of PDGFRA (unknown origin) using FAM-labeled peptide as substrate preincubated for 10 mins followed by substrate addition measured after 60 mins in presence of ATP by caliper mobility shift assay
[11] = biological target: CDK4/Cyclin D3 (Homo sapiens, UniProt P11802); experiment: Inhibition of CDK4/Cyclin D3 (unknown origin) using FAM-labeled peptide as substrate preincubated for 10 mins followed by substrate addition measured after 60 mins in presence of ATP by caliper mobility shift assay; format: protein-complex assay
[12] = biological target: Serine/threonine-protein kinase B-raf (Homo sapiens, UniProt P15056); experiment: Inhibition of BRAF (unknown origin) in presence of ATP by Lanthascreen TR-FRET assay
[13] = biological target: Serine/threonine-protein kinase mTOR (Homo sapiens, UniProt P42345); experiment: Inhibition of mTOR (unknown origin) using ATP as substrate after 60 mins by Lance ultra assay
[14] = biological target: Phosphatidylinositol 4,5-bisphosphate 3-kinase catalytic subunit alpha isoform (Homo sapiens, UniProt P42336); experiment: Inhibition of human PI3Kalpha using ATP as substrate at 25 uM incubated for 60 mins by ADP-glo based luminescence assay
[15] = biological target: CYP1A2 (Homo sapiens, UniProt P05177); experiment: Inhibition of CYP1A2 (unknown origin) at 10 uM incubated for 20 mins by LC-MS/MS analysis; format: ADME
[16] = biological target: CYP2C9 (Homo sapiens, UniProt P11712); experiment: Inhibition of CYP2C9 (unknown origin) at 10 uM incubated for 20 mins by LC-MS/MS analysis; format: ADME
[17] = biological target: CYP2C19 (Homo sapiens, UniProt P33261); experiment: Inhibition of CYP2C19 (unknown origin) at 10 uM incubated for 20 mins by LC-MS/MS analysis; format: ADME
[18] = biological target: CYP2D6 (Homo sapiens, UniProt P10635); experiment: Inhibition of CYP2D6 (unknown origin) at 10 uM incubated for 20 mins by LC-MS/MS analysis; format: ADME
[19] = biological target: T1, CYP3A4 (Homo sapiens, UniProt P08684); experiment: Inhibition of CYP3A4 (unknown origin) at 10 uM using midazolam as substrate incubated for 20 mins by LC-MS/MS analysis; format: ADME; details: probe midazolam
[20] = biological target: T1, CYP3A4; experiment: Inhibition of CYP3A4 (unknown origin) at 10 uM using testosterone as substrate incubated for 20 mins by LC-MS/MS analysis; format: ADME; details: probe testosterone
[21] = biological target: Voltage-gated inwardly rectifying potassium channel KCNH2 (Homo sapiens, UniProt Q12809); experiment: Inhibition of human ERG expressed in CHO-K1 cells by QPatch - automated patch-clamp technology; format: cell-based
[22] = Protein binding in human plasma by LC-MS/MS analysis; format: ADME, cell-free; details: read-out: PPB (converted)
[23] = Protein binding in rat plasma by LC-MS/MS analysis; format: ADME, cell-free; details: read-out: PPB (converted)
[24] = Protein binding in mouse plasma by LC-MS/MS analysis; format: ADME, cell-free; details: read-out: PPB (converted)
[25] = Apparent permeability of the compound across apical to basolateral side in human Caco-2 cells; format: ADME, cell-based; details: read-out: permeability
[26] = Apparent permeability of the compound across basolateral to apical side in human Caco-2 cells; format: ADME, cell-based; details: read-out: permeability
[27] = Efflux ratio of apparent permeability across basolateral to apical side over apical to basolateral side in human Caco-2 cells; format: ADME, cell-based
[28] = Metabolic stability in human liver microsomes assessed as half life by LC-MS/MS analysis; format: ADME, Microsome
[29] = Metabolic stability in mouse liver microsomes assessed as half life by LC-MS/MS analysis; format: ADME, Microsome
[30] = Metabolic stability in human liver microsomes assessed as intrinsic clearance by LC-MS/MS analysis; format: ADME, Microsome
[31] = Metabolic stability in mouse liver microsomes assessed as intrinsic clearance by LC-MS/MS analysis; format: ADME, Microsome
[32] = tested on: Mus musculus; experiment: Anti-necroptosis activity against TNFalpha-induced C57BL/6J mouse systemic inflammatory response syndrome model assessed as reduction in hypothermia at 5 mg/kg, ip measured after 15 mins; format: functional, organism-based
Procedure, shortened: (§2)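 C57BL/6 mice were given vehicle (sterile PBS with 40% PEG400) or compound at 5 mg/kg i.p. about 15 min before i.v. mouse TNFa ([…]). Body temperature and survival were monitored. Temperature changes are shown as means ± SEM per group.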

[33] = tested on: Mus musculus; experiment: Anti-necroptosis activity against TNFalpha-induced C57BL/6J mouse systemic inflammatory response syndrome model assessed as reduction in lethal shock at 5 mg/kg, ip measured after 15 mins; format: functional, organism-based; procedure, shortened: as §2
[34] = tested on: Mus musculus; experiment: Antiinflammatory activity in TNFalpha-induced C57BL/6J mouse systemic inflammatory response syndrome model assessed as reduction in IL-6 production in serum at 5 mg/kg, ip measured 4 hrs after TNFalpha stimulation by ELISA; format: functional, organism-based
Procedure, shortened: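 C57BL/6 mice were dosed i.p. at 5 mg/kg in PBS/40% PEG400 about 15 min before i.v. mouse TNFa ([…]). Mice were killed 4 h after TNFa and serum IL-6 was measured by ELISA.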

[35] = biological target: Mixed lineage kinase domain-like protein (Homo sapiens) (UniProt Q8NB16); experiment: Inhibition of MLKL (unknown origin) polymerization

Chain of Receptor-interacting serine/threonine-protein kinase 2 (Homo sapiens) (O43353 whole entry): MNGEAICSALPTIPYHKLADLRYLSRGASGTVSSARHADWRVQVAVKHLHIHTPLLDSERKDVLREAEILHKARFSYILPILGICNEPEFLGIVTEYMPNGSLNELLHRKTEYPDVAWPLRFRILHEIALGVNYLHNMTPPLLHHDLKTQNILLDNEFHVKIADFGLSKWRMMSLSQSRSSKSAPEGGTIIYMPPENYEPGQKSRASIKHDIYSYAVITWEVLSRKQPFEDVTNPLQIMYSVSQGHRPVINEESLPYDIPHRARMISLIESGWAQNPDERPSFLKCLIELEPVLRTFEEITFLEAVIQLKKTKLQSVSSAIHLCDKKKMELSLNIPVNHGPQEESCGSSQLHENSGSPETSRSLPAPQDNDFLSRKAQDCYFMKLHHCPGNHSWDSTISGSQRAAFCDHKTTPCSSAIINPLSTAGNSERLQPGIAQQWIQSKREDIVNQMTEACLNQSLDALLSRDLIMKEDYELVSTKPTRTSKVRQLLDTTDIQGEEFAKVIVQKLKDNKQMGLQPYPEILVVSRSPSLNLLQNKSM
Chain of Activin receptor type-1B (P36896 whole entry): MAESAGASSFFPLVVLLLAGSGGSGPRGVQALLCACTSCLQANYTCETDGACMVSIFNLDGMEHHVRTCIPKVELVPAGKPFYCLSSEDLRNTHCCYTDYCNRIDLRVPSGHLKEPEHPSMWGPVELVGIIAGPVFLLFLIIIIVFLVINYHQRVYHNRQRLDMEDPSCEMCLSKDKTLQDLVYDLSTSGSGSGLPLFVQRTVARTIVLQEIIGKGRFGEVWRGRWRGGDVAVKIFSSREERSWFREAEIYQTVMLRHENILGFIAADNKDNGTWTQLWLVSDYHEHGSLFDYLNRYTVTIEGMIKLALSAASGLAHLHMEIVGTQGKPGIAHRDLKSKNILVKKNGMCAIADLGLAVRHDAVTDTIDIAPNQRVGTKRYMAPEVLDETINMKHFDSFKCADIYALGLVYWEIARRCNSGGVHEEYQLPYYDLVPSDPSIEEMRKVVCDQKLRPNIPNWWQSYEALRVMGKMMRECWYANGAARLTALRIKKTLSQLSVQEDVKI
T1 sequence (P08684 whole entry): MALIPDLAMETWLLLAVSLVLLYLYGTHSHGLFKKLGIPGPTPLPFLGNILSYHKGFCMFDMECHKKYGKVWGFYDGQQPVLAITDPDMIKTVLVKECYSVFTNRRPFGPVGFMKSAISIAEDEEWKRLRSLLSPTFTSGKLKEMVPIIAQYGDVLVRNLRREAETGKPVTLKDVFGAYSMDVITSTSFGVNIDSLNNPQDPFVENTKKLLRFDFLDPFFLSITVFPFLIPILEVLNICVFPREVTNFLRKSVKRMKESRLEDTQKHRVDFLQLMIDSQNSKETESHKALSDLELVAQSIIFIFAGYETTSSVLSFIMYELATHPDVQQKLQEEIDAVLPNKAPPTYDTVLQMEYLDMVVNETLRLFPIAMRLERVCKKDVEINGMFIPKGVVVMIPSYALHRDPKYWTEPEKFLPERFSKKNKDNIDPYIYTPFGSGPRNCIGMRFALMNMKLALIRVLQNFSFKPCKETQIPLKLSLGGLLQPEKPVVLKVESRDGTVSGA
Chain of CYP2C19 (P33261 whole entry): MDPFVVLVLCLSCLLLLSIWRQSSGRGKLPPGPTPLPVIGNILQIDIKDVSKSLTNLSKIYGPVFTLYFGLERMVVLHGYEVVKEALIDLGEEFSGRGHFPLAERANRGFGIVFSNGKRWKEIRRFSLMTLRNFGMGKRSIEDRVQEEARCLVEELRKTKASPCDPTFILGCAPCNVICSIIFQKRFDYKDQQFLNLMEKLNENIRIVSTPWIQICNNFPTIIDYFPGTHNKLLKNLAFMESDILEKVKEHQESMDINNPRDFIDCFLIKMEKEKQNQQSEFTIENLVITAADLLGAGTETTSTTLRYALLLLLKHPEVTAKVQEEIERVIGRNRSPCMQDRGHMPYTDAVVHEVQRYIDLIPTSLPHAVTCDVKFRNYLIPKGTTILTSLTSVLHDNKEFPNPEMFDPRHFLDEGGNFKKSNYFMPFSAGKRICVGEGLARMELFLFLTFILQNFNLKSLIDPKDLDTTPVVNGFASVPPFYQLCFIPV
Chain of CYP1A2 (P05177 whole entry): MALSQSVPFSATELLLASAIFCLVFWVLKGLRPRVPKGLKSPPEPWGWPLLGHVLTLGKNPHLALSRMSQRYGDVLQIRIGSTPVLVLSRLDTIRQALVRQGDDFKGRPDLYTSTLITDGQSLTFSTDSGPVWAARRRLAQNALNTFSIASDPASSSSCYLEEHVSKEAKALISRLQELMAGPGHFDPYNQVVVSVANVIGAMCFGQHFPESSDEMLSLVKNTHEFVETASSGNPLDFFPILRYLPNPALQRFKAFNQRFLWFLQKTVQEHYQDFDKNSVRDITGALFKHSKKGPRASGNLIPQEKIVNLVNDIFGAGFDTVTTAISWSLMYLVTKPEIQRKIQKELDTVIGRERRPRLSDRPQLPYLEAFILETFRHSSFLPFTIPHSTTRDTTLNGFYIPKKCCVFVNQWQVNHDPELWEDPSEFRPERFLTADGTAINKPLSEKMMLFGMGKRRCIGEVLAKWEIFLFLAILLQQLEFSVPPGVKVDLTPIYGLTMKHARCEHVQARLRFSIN
Chain of Receptor-interacting serine/threonine-protein kinase 3 (Q9Y572 whole entry): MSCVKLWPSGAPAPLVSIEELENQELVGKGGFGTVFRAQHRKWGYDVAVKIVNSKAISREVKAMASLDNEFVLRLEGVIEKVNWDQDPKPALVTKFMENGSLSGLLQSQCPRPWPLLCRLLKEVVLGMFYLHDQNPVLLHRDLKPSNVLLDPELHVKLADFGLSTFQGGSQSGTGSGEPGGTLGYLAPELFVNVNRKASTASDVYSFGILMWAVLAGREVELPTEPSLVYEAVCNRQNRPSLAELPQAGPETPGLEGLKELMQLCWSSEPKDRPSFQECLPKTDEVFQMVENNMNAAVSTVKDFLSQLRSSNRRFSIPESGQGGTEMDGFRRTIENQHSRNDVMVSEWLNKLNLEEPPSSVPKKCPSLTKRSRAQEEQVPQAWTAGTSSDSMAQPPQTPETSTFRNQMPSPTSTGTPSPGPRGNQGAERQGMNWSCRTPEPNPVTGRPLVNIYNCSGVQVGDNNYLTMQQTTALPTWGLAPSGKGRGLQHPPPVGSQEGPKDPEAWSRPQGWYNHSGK
Chain of CYP2D6 (P10635 whole entry): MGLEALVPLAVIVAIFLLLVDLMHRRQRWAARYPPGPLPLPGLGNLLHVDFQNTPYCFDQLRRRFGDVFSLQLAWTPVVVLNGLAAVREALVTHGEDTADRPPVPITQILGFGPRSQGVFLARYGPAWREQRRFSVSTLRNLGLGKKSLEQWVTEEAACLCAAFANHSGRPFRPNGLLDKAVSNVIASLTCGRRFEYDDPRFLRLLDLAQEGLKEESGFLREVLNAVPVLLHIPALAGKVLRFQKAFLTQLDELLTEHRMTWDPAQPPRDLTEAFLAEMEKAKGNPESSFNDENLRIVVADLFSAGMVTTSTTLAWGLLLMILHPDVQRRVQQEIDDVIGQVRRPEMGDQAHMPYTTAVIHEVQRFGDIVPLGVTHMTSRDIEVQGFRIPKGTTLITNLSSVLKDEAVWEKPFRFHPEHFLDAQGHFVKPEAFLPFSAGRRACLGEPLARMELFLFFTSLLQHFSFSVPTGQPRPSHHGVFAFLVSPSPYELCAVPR
Chain of Receptor-interacting serine/threonine-protein kinase 1 (Homo sapiens) (Q13546 whole entry): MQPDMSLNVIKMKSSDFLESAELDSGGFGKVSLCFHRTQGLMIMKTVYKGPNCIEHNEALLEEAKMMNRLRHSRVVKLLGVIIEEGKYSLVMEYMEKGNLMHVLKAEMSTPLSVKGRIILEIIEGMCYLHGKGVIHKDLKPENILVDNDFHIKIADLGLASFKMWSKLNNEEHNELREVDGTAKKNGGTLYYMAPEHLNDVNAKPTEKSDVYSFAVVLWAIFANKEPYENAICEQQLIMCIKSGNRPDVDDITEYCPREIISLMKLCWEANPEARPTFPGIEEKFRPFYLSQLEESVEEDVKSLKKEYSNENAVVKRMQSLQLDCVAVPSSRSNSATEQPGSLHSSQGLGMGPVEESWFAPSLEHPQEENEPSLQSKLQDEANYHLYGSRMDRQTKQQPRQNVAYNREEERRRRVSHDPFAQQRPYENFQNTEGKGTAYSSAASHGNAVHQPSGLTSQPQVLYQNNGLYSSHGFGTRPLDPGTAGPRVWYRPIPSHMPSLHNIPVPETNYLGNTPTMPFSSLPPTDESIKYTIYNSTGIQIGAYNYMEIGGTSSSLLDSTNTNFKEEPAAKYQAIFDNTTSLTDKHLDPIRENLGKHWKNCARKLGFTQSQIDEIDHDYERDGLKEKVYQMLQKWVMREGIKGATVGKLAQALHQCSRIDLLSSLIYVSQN
Chain of Receptor-interacting serine/threonine-protein kinase 1 (Q13546 whole entry): as above
Chain of CDK4/Cyclin D3 (P11802 whole entry): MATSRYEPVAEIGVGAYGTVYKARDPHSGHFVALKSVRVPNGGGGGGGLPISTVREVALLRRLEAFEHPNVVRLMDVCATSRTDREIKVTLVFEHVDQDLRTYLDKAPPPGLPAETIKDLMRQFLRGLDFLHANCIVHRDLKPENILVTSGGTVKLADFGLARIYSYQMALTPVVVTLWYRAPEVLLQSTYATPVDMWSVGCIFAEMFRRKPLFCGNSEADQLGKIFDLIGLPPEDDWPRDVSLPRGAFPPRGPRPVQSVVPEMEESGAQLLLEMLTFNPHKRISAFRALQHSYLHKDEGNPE
Chain of CDK4/Cyclin D3 (P30281 whole entry, further chain): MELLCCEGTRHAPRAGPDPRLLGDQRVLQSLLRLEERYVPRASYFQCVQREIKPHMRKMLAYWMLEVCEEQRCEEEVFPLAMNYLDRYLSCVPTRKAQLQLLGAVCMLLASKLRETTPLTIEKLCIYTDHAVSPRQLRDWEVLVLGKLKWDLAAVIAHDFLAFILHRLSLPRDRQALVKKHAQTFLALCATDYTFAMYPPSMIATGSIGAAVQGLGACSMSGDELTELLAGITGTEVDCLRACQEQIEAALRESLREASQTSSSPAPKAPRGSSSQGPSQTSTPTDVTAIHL

SMILES: Cc1ccc(O)cc1Nc1ccnc2cc3c(cc12)S(=O)(=O)C(C)(C)C3=O
- pEC50 [1]: 6.37
- Activity [2]: > 30%

- pIC50 [3]: 6.80
SMILES: O=C(O)c1ccc(-c2nc(-c3ccc4c(c3)OCO4)c(-c3ccccn3)[nH]2)cc1

SMILES: C=C1c2cc3nccc(Nc4ccc5scnc5c4)c3cc2S(=O)(=O)C1(C)C
- pEC50 [1]: 5.99

- inhibition [4]: Active
SMILES: CC(C)S(=O)(=O)c1ccc2nccc(Nc3ccc4scnc4c3)c2c1
- pEC50 [1]: 5.82
- pEC50 [5]: 5.60

SMILES: O=C1CS(=O)(=O)c2cc3c(Nc4ccc5scnc5c4)ccnc3cc21
- pEC50 [1]: 5.42

SMILES: CC1(C)C(O)(C2CC2)c2cc3nccc(Nc4ccc5scnc5c4)c3cc2S1(=O)=O (stereo not drawn)
- pEC50 [1]: < 4.70

SMILES: CC1(C)C(=O)c2cc3nccc(Nc4cc(O)ccc4F)c3cc2S1(=O)=O
- pEC50 [1]: 6.48
- Activity [2]: > 30%

SMILES: CC1(CC2CC2)C(=O)c2cc3nccc(Nc4ccc5scnc5c4)c3cc2S1(=O)=O (stereo not drawn)
- pEC50 [1]: < 4.70

SMILES: CC1(C)C(=O)c2cc3nccc(Nc4n[nH]c5ccc(F)cc45)c3cc2S1(=O)=O
- pEC50 [1]: < 4.70

SMILES: O=S1(=O)CC2(CCCO2)c2cc3nccc(Nc4ccc5scnc5c4)c3cc21 (stereo not drawn)
- pEC50 [1]: 5.40

SMILES: CC1(O)c2cc3nccc(Nc4ccc5scnc5c4)c3cc2S(=O)(=O)C1(C)C (stereo not drawn)
- pEC50 [1]: < 4.70

SMILES: CC1(C)C(=O)c2cc3nccc(Nc4cc(O)c(F)cc4F)c3cc2S1(=O)=O
- pEC50 [1]: 5.99
- Activity [2]: > 30%

SMILES: O=S1(=O)CC2(COC2)c2cc3nccc(Nc4ccc5scnc5c4)c3cc21
- pEC50 [1]: < 4.70

SMILES: CC1COC2(CS(=O)(=O)c3cc4c(Nc5ccc6scnc6c5)ccnc4cc32)O1 (stereo not drawn)
- pEC50 [1]: 5.97

SMILES: CC1(C)C(O)c2cc3nccc(Nc4ccc5scnc5c4)c3cc2S1(=O)=O (stereo not drawn)
- pEC50 [1]: 5.66

SMILES: CC1(C)C(=O)c2cc3nccc(Nc4ccc5scnc5c4)c3cc2S1(=O)=O
- pEC50 [1]: 5.65

- pKd [6]: 8.14
- pKd [7]: 5.23
- inhibition [8]: inactive
- pIC50 [9]: < 5.00
- pIC50 [10]: 6.82
- pIC50 [11]: < 5.00
- pIC50 [12]: 5.87
- pIC50 [13]: < 5.00
- pIC50 [14]: 5.11
- inhibition at 20 min, 10 µM [15]: 37%
- inhibition at 20 min, 10 µM [16]: -6.33%
- inhibition at 20 min, 10 µM [17]: 19.9%
- inhibition at 20 min, 10 µM [18]: -5.26%
- inhibition at 20 min, 10 µM [19]: -13.7%
- inhibition at 20 min, 10 µM [20]: 9.6%
- fraction unbound [22]: 0.029
- fraction unbound [23]: 0.013
- fraction unbound [24]: 0.027
- Papp A→B [25]: 35.2 ×10⁻⁶ cm/s
- Papp B→A [26]: 25.3 ×10⁻⁶ cm/s
- efflux ratio [27]: 0.72
- half-life [28]: 28.8 min
- half-life [29]: 20.3 min
- CLH [30]: 60.5 mL/min/kg
- CLH [31]: 269 mL/min/kg
- inhibition [35]: inactive
- inhibition [4]: Active
- pIC50 [3]: 5.43
SMILES: O=S1(=O)CC2(OCCO2)c2cc3nccc(Nc4ccc5scnc5c4)c3cc21
- pEC50 [1]: 6.38
- pIC50 [21]: < 4.52
- Activity [32]: Active
- Activity [33]: Active
- Activity [34]: Active
- pEC50 [5]: 6.27

SMILES: CCC1(C)C(=O)c2cc3nccc(Nc4ccc5scnc5c4)c3cc2S1(=O)=O (stereo not drawn)
- pEC50 [1]: < 4.70

SMILES: O=S1(=O)CCc2cc3nccc(Nc4ccc5scnc5c4)c3cc21
- pEC50 [1]: 5.64

SMILES: Cc1n[nH]c(Nc2ccnc3cc4c(cc23)S(=O)(=O)C(C)(C)C4=O)c1C
- pEC50 [1]: < 4.70
